ChEMBL document CHEMBL1142632, “A new bioactive sesterterpene and antiplasmodial alkaloids from the marine sponge hyrtios cf. erecta” (J Nat Prod, 2000)
In brackets after ≈: the same amount, converted by molar mass. Activity calls are given as the source filed them. The rule behind the calls is not given here.

What was measured:
Microbotryum violaceum = assay: Antifungal activity against Ustilago violacea at 50 ug by agar diffusion assay; format: functional; conditions: read-out: IZ
In short: (§1)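 Agar diffusion: crude extracts and pure compounds applied at 50 µg per disk; growth inhibition read as zone diameter (mm).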

[1] = molecular target: Tyrosine-protein kinase Lck (Homo sapiens) (UniProt P06239); assay: Inhibition of p56 LCK activity at 0.5 mM; design: scale not given: the % may be the effect or the level left
Tyrosine-protein kinase Lck (Homo sapiens), sequence (P06239 2-509 limits assumed): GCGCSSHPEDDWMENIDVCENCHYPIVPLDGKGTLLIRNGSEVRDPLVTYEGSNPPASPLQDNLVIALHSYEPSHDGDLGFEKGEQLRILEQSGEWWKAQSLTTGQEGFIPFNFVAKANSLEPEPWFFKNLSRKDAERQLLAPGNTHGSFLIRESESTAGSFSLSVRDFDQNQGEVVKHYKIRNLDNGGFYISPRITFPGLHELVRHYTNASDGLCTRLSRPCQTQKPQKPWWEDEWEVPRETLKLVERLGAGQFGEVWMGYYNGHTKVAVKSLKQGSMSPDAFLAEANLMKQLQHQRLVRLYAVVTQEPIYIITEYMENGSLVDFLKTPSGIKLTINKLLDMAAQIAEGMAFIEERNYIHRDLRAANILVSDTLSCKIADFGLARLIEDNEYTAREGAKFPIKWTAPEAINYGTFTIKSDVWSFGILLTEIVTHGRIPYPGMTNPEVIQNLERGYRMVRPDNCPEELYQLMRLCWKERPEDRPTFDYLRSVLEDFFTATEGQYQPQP
In short: (§2)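 Nonradioactive ELISA-based tyrosine kinase assay. Samples in DMSO/H2O (1:1) were incubated with 1 U p56lck, 1 µM tyrosine kinase substrate II, 1 mM ATP and 10 mM MgCl2 at 30 °C for 60 to 80 min. Buffers: 20% dilution buffer (HEPES, pH 7.0) and 20% assay buffer (Tris, pH 7.5, with Na3VO4). Absorbance read at 415 nm as residual activity.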

Plasmodium falciparum [2] = assay: Antiplasmodial activity against chloroquine, pyrimethamine-resistant Plasmodium falciparum K1; format: functional, organism-based
In short: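 In vitro assay against P. falciparum strain K1, a Thailand isolate resistant to chloroquine and pyrimethamine. Chloroquine and artemisinin were run as positive controls.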

Plasmodium falciparum [3] = assay: Antiplasmodial activity against chloroquine-sensitive Plasmodium falciparum NF54; format: functional, organism-based
In short: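 In vitro assay against P. falciparum strain NF54, of unknown origin and susceptible to standard antimalarials. Chloroquine and artemisinin were run as positive controls.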

Escherichia coli = assay: Antibacterial activity against Escherichia coli at 50 ug by agar diffusion assay; format: functional; conditions: read-out: IZ; in short: as §1
Priestia megaterium = assay: Antibacterial activity against Bacillus megaterium at 50 ug by agar diffusion assay; format: functional; conditions: read-out: IZ; in short: as §1
[4] = molecular target: Tyrosine-protein kinase Lck (Homo sapiens) (UniProt P06239); assay: Inhibition of p56 LCK activity at 0.7 mM; design: scale not given: the % may be the effect or the level left; in short: as §2
[5] = molecular target: Human immunodeficiency virus type 1 reverse transcriptase (Human immunodeficiency virus 1) (UniProt Q72547); assay: Inhibition of HIV1 reverse transcriptase assessed as enzyme residual activity at 0.12 mM
In short: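 Nonradioactive ELISA-based reverse transcriptase assay. Reaction mixture held 1 ng recombinant HIV-1-RT. Samples were dissolved in 10% DMSO/lysis buffer. Read-out was residual enzyme activity.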

[6] = test system: Trypanosoma brucei rhodesiense; assay: Antitrypanosomal activity against Trypanosoma brucei subsp. rhodesiense; format: functional, organism-based
Hepatovirus A [7] = assay: Antiviral activity against HAV cytHB1.1 in FRhK4 cells assessed as effect on cytopathogenic effect at 0.038 ug/mL after 21 days by immunofluorescence analysis; format: functional, organism-based
In short: (§3)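 FRhK-4 cells in 96-well plates were used. For line 5, cells were inoculated with 2 × 10^7 TCID50/ml HAVcytHB1.1. For line 4, cells were persistently infected with HAV/7. Morphology (cytopathogenicity) was checked microscopically over 21 days, and HAV antigen was detected by immunofluorescence after 21 days.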

Hepatovirus A [8] = assay: Antiviral activity against HAV 7 in FRhK4 cells assessed as effect on cytopathogenic effect at 0.038 ug/mL after 21 days by immunofluorescence analysis; format: functional, organism-based; in short: as §3
[9] = Cytotoxicity against rat L6 cells; format: cell-based; conditions: read-out: MIC
[10] = molecular target: Tyrosine-protein kinase Lck (Homo sapiens) (UniProt P06239); assay: Inhibition of p56 LCK activity at 0.6 mM; design: scale not given: the % may be the effect or the level left; in short: as §2
[11] = molecular target: Tyrosine-protein kinase Lck (Homo sapiens) (UniProt P06239); assay: Inhibition of p56 LCK activity at 0.3 mM; design: scale not given: the % may be the effect or the level left; in short: as §2
[12] = Cytotoxicity against mouse peritoneal macrophages; format: cell-based, Macrophage; conditions: read-out: MIC

SMILES	IC50 (Plasmodium falciparum [2]) [µg/mL]	IC50 (Plasmodium falciparum [3]) [µg/mL]	zone of inhibition at 50 µg/disc (Escherichia coli) [mm]	zone of inhibition at 50 µg/disc (Priestia megaterium) [mm]	MCC [9] [µg/mL]	other results
CC1=C(CC/C(C)=C/CC/C(C)=C/CCC2=CCOC2=O)C(C)(C)CCC1	–	–	–	–	–	zone of inhibition at 50 µg/disc (Microbotryum violaceum): 2 mm
CC1=C(CC/C(C)=C/CC/C(C)=C/CCC2=CCOC2=O)C(C)(C)CCC1=O	–	–	–	–	–	Activity [1]: 45%
C[C@@H]1CC[C@H]2[C@@H](C)C(=O)O[C@@H]3O[C@@]4(C)CC[C@@H]1[C@]32OO4 [ARTEMISININ]	0.001 (≈ 3.54 nM)	0.002 (≈ 7.08 nM)	–	–	–	–
O=C1c2ccccc2-[n+]2ccc3c([nH]c4ccccc43)c21.[Cl-] [FASCAPLYSIN CHLORIDE]	0.05	0.034	6	10	2.5	Activity [4]: 10%; Activity [5]: 10%; IC50 [6]: 630 nM; Activity (Hepatovirus A [7]): Active; Activity (Hepatovirus A [8]): Active
CC(=O)CC1(O)c2ccccc2-[n+]2ccc3c([nH]c4ccccc43)c21.[Cl-] (configuration not stated) [HOMOFASCAPLYSIN A]	0.014	0.024	9	11	1.1	Activity [10]: 8%; Activity [11]: 44%; MCC [12]: 30 µg/mL
